Active and inactive are the calls of the source. The calls are words filed in the database; no cut-off is given here.
Assays:
[1] = organism: Rattus norvegicus; assay: Induction of AMPK phosphorylation in 2 hrs serum starved rat differentiated L6 myotubes after 1 hr
Method in brief: (§1)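 Fully differentiated L6 myotubes were serum-starved 2 h, then treated 1 h across a dose series. Phospho-AMPK (Thr172) and phospho-ACC (Ser79) were detected by Western blot. Three independent experiments.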

[2] = organism: Rattus norvegicus; assay: Induction of AMPK-dependent ACC phosphorylation in 2 hrs serum starved rat differentiated L6 myotubes after 1 hr; method in brief: as §1
[3] = tested on: L6; assay: Increase in glucose uptake in rat differentiated L6 myotubes after 1 hr; type: functional, cell-based
Method in brief: (§2)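 Fully differentiated L6 myotubes were serum-starved 2 h, then treated with compound for 15 min to 2 h (dose series at 1 h). Glucose uptake was measured relative to DMSO control. Mean of three independent experiments ± SE.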

[4] = Stability in acidic buffer at pH 2 after 6 hrs by HPLC; type: physicochemical; conditions: buffer, pH 2, 6 h
Method in brief: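 A 0.5 mg/mL solution in acetonitrile was adjusted to pH 2 with H3PO4 and analyzed over 6 h by HPLC. Conditions: C18 column at 25 °C, 58% acetonitrile in 0.05 mol/L KH2PO4/0.005 mol/L SDS, 1 mL/min, detection at 320 nm.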

[5] = tested on: L6; assay: Increase in intracellular AMP:ATP ratio in rat differentiated L6 myotubes after 1 hr; type: functional, cell-based
Method in brief: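 Differentiated L6 myotubes were serum-starved 2 h and incubated 1 h with increasing concentrations. Intracellular AMP, ADP and ATP were measured and the AMP:ATP ratio calculated, with berberine 5 µM as positive control. Three independent experiments ± SE.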

[6] = organism: Rattus norvegicus; assay: Inhibition of electron transport protein complex 1-mediated cellular respiration in rat liver mitochondria assessed as consumption of oxygen at 2.5 to 40 uM using pyruvate as substrate
Method in brief: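 Mitochondria isolated from rat liver. Complex I substrates 5 mM pyruvate plus 2 mM malate, with excess ADP (2.4 mM). Oxygen consumption read as dose–response. Three independent experiments, n = 5–7.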

[7] = Aqueous solubility of compound in distilled water; type: physicochemical
Method in brief: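 Excess solid was suspended in distilled water and stirred 24 h at 25 ± 0.5 °C. The suspension was filtered, and dissolved concentration was measured by HPLC.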

[8] = Half life in 12 hrs fasting Sprague-Dawley rat at 10 mg/kg, po; type: ADME, organism-based; parameters: dose 10 mg/kg, route oral; conditions: in vivo
Method in brief: (§3)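 Male Sprague–Dawley rats were fasted 12 h and gavaged at 10 mg/kg. Blood was taken retro-orbitally into heparin tubes from pre-dose to 24 h. Plasma levels of parent and of berberine/dihydroberberine were measured by LC–MS/MS.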

[9] = Cmax in 12 hrs fasting Sprague-Dawley rat at 10 mg/kg, po; type: ADME, organism-based; parameters: dose 10 mg/kg, route oral; conditions: in vivo; method in brief: as §3
[10] = Oral bioavailability in 12 hrs fasting Sprague-Dawley rat at 10 mg/kg; type: ADME, organism-based; conditions: in vivo; method in brief: as §3
[11] = tested on: Mus musculus; assay: Toxicity in high fat diet-fed C57BL/6J mouse assessed as change in body weight at 15 mg/kg/day, po for 6 weeks; type: organism-based; parameters: route oral; conditions: in vivo, 1008 h
Method in brief: (§4)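 Male C57BL/6J mice (purchased at 6 weeks of age) fed 60 kcal% fat diet for 8 weeks, then randomized by body weight and fed glucose. Dosed orally once daily for 6 weeks in vehicle of 0.5% microcrystalline cellulose plus 1.6% lactose. Groups: high-fat vehicle, metformin 250 mg/kg positive control, chow-fed vehicle. Body weight and food intake recorded daily.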

[12] = tested on: Mus musculus; assay: Toxicity in high fat diet-fed C57BL/6J mouse assessed as change in food intake at 15 mg/kg/day, po for 6 weeks; type: organism-based; parameters: route oral; conditions: in vivo, 1008 h; method in brief: as §4
[13] = tested on: Mus musculus; assay: Antidiabetic activity in high fat diet-fed C57BL/6J mouse assessed as increase in glucose tolerance at 15 mg/kg/day, po for 4 weeks measured after 30 mins by intraperitoneal glucose tolerance test; type: functional, organism-based
Method in brief: (§5)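 High-fat-diet (60 kcal%, 8 weeks) male C57BL/6J mice were randomized by body weight and fed glucose, then dosed orally once daily in cellulose/lactose vehicle. ipGTT was done at 4 weeks: D-glucose 2 g/kg ip, glucometer readings at 0, 15, 30, 60, 90 and 120 min. n = 5–8.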

[14] = tested on: Mus musculus; assay: Antidiabetic activity in high fat diet-fed C57BL/6J mouse assessed as increase in glucose tolerance at 15 mg/kg/day, po for 4 weeks measured after 120 mins by intraperitoneal glucose tolerance test; type: functional, organism-based; method in brief: as §5
[15] = tested on: Mus musculus; assay: Antidiabetic activity in high fat diet-fed C57BL/6J mouse assessed as alleviation of insulin resistance at 15 mg/kg/day, po for 4 weeks measured after 60 mins by insulin tolerance test; type: functional, organism-based
Method in brief: (§6)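 Male C57BL/6J mice were fed a 60 kcal% fat diet for 8 weeks, randomized, then gavaged daily in 0.5% microcrystalline cellulose/1.6% lactose vehicle. ITT was run at 4 weeks: 6 h fast, insulin 0.75 U/kg ip, blood glucose at 0, 15, 30, 60, 90 and 120 min. Mean ± SE, n = 5–8.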

[16] = tested on: Mus musculus; assay: Antidiabetic activity in high fat diet-fed C57BL/6J mouse assessed as alleviation of insulin resistance at 15 mg/kg/day, po for 4 weeks measured after 90 mins by insulin tolerance test; type: functional, organism-based; method in brief: as §6
[17] = tested on: Mus musculus; assay: Antiobese activity in high fat diet-fed C57BL/6J mouse assessed as decrease in plasma triglyceride level at 15 mg/kg/day, po for 6 weeks; type: functional; parameters: scale not given: the % may be the effect or the level left
Method in brief: (§7)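 DIO male C57BL/6J mice received daily oral dosing in cellulose/lactose vehicle for 6 weeks and were killed after the final dose. Plasma and liver triglycerides were measured by triglyceride assay kit, and fat depots were weighed.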

[18] = tested on: Mus musculus; assay: Antidiabetic activity in C57BLKS/J-db/db mouse assessed as reduction of fasting blood glucose level at 50 mg/kg/day, po for 4 weeks; type: functional; parameters: scale not given: the % may be the effect or the level left
[19] = tested on: Mus musculus; assay: Antidiabetic activity in C57BLKS/J-db/db mouse assessed as alleviation of glucose tolerance at 50 mg/kg/day, po for 3 weeks measured after 15 mins by intraperitoneal glucose tolerance test; type: functional, organism-based
Method in brief: (§8)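 Male and female C57BLKS/J-db/db mice, randomized at 6 weeks of age by body weight and fed glucose, were gavaged once daily in vehicle (0.5% microcrystalline cellulose, 1.6% lactose). For ipGTT, D-glucose was given at 2 g/kg ip, and blood glucose was read by glucometer at 0, 15, 30, 60, 90 and 120 min.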

[20] = tested on: Mus musculus; assay: Antiobese activity in high fat diet-fed C57BL/6J mouse assessed as decrease in liver triglyceride level at 15 mg/kg/day, po for 6 weeks; type: functional; parameters: scale not given: the % may be the effect or the level left; method in brief: as §7
[21] = tested on: Mus musculus; assay: Antiobese activity in high fat diet-fed C57BL/6J mouse assessed as decrease in subcutaneous fat at 15 mg/kg/day, po for 6 weeks; type: functional; parameters: scale not given: the % may be the effect or the level left; method in brief: as §7
[22] = tested on: Mus musculus; assay: Antidiabetic activity in high fat diet-fed C57BL/6J mouse assessed as decrease in plasma insulin level at 15 mg/kg/day, po for 4 weeks; type: functional; parameters: scale not given: the % may be the effect or the level left
Method in brief: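 DIO male C57BL/6J mice (60 kcal% fat diet for 8 weeks) were gavaged daily in 0.5% microcrystalline cellulose/1.6% lactose vehicle. Plasma insulin was determined by ELISA after 4 weeks of treatment. Mean ± SE, n = 5–8.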

[23] = tested on: Mus musculus; assay: Antidiabetic activity in C57BLKS/J-db/db mouse assessed as decrease in fed blood glucose level at 50 mg/kg/day, po for 3 weeks; type: functional; parameters: scale not given: the % may be the effect or the level left
[24] = tested on: Mus musculus; assay: Antidiabetic activity in C57BLKS/J-db/db mouse assessed as decrease in fed blood glucose level at 50 mg/kg/day, po for 4 weeks; type: functional; parameters: scale not given: the % may be the effect or the level left
[25] = tested on: Mus musculus; assay: Antidiabetic activity in C57BLKS/J-db/db mouse assessed as reduction of fasting blood glucose level at 50 mg/kg/day, po for 3 weeks; type: functional; parameters: scale not given: the % may be the effect or the level left
[26] = tested on: Mus musculus; assay: Antidiabetic activity in C57BLKS/J-db/db mouse assessed as alleviation of glucose tolerance at 50 mg/kg/day, po for 3 weeks measured after 90 mins by intraperitoneal glucose tolerance test; type: functional, organism-based; method in brief: as §8
[27] = tested on: Mus musculus; assay: Antidiabetic activity in C57BLKS/J-db/db mouse assessed as alleviation of glucose tolerance at 50 mg/kg/day, po for 3 weeks measured after 120 mins by intraperitoneal glucose tolerance test; type: functional, organism-based; method in brief: as §8
[28] = tested on: Mus musculus; assay: Antiobese activity in C57BLKS/J-db/db mouse assessed as decrease in plasma triglyceride level at 50 mg/kg/day, po […]; type: functional; parameters: scale not given: the % may be the effect or the level left
Method in brief: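 db/db mice were gavaged once daily in 0.5% microcrystalline cellulose/1.6% lactose vehicle for 6 weeks and killed after the final dose. Plasma triglycerides were measured with a colorimetric triglyceride assay kit.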

[29] = tested on: Mus musculus; assay: Toxicity in C57BLKS/J-db/db mouse assessed as change in body weight at 50 mg/kg/day, po for 6 weeks; type: organism-based; parameters: route oral; conditions: in vivo, 1008 h
Method in brief: (§9)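 db/db mice (half male, half female) were dosed by oral gavage daily for 6 weeks in 0.5% microcrystalline cellulose/1.6% lactose vehicle. Body weight and food intake were recorded daily. Mice were killed after the final dose, and liver and fat depots were weighed and expressed relative to body weight.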

[30] = tested on: Mus musculus; assay: Toxicity in C57BLKS/J-db/db mouse assessed as change in food intake at 50 mg/kg/day, po for 6 weeks; type: organism-based; parameters: route oral; conditions: in vivo, 1008 h; method in brief: as §9
[31] = tested on: L6; assay: Increase in glucose uptake in rat differentiated L6 myotubes at 20 uM in presence of 10 nM AMPK inhibitor compound C; type: functional, cell-based
[32] = tested on: Mus musculus; assay: Antidiabetic activity in C57BLKS/J-db/db mouse assessed as decrease in area under curve at 50 mg/kg/day, po for 4 weeks by insulin tolerance test; type: functional; parameters: scale not given: the % may be the effect or the level left
[33] = tested on: L6; assay: Increase in glucose uptake in rat differentiated L6 myotubes at 2.5 uM after 1 hr; type: functional; method in brief: as §2
[34] = tested on: L6; assay: Increase in glucose uptake in rat differentiated L6 myotubes at 20 uM after 1 hr; type: functional; method in brief: as §2
[35] = tested on: L6; assay: Increase in glucose uptake in rat differentiated L6 myotubes after 15 mins; type: functional; method in brief: as §2
[36] = tested on: L6; assay: Increase in glucose uptake in rat differentiated L6 myotubes after 2 hrs; type: functional; method in brief: as §2
[37] = tested on: L6; assay: Increase in glucose uptake in rat differentiated L6 myotubes after 1 hr relative to untreated control; type: functional; method in brief: as §2
[38] = tested on: Mus musculus; assay: Toxicity in C57BLKS/J-db/db mouse assessed as change in adipose tissue mass at 50 mg/kg/day, po for 6 weeks; type: organism-based; parameters: route oral; conditions: in vivo, 1008 h; method in brief: as §9
[39] = tested on: Mus musculus; assay: Toxicity in C57BLKS/J-db/db mouse assessed as change in fat to body weight ratio at 50 mg/kg/day, po for 6 weeks; type: organism-based; parameters: route oral; conditions: in vivo, 1008 h; method in brief: as §9
[40] = tested on: Mus musculus; assay: Toxicity in C57BLKS/J-db/db mouse assessed as change in liver to body weight ratio at 50 mg/kg/day, po for 6 weeks; type: organism-based; parameters: route oral; conditions: in vivo, 1008 h; method in brief: as §9
[41] = tested on: L6; assay: Increase in glucose uptake in rat differentiated L6 myotubes at 10 uM in presence of 100 nM PI-3 kinase inhibitor wortmannin

Activity [1]: Dose-dependent effect
Activity [2]: Dose-dependent effect
Stability [4]: Stable
solubility [7]: 81 mg/mL
half-life [8]: 2.9 h
Cmax [9]: 17.8 ng/mL
bioavailability [10]: 10%
Activity [41]: Active
Structure (SMILES): COc1ccc2c(c1OC)C(C)(C)[N+]1=C(C2)c2cc3c(cc2CC1)OCO3.[Cl-] [8,8-dimethyldihydroberberine]
Activity [3]: Dose-dependent effect
Activity [5]: Dose-dependent effect
inhibition [6]: Dose-dependent effect
Activity [11]: Non-toxic
Activity [12]: Non-toxic
Activity [13]: Active
Activity [14]: Active
Activity [15]: Active
Activity [16]: Active
Activity [17]: 26%
Activity [18]: 24%
Activity [19]: Active
Activity [20]: 36%
Activity [21]: 36%
Activity [22]: 45%
Activity [23]: 24%
Activity [24]: 40%
Activity [25]: 24%
Activity [26]: Active
Activity [27]: Active
Activity [28]: 38%
Activity [29]: Non-toxic
Activity [30]: Non-toxic
Activity [31]: inactive
Activity [32]: 28%
Activity [33]: 48%
Activity [34]: 67%
Activity [35]: 28%
Activity [36]: 84%
Activity [37]: 37%
Activity [38]: Non-toxic
Activity [39]: Non-toxic
Activity [40]: Non-toxic

From ChEMBL document CHEMBL1821702, “8,8-Dimethyldihydroberberine with improved bioavailability and oral efficacy on obese and diabetic mouse models” (Bioorg Med Chem, 2010)
